An excerpt weighted towards active compounds, which were near 3.1% of everything screened.
OX1R antag-1: antagonists of human orexin 1 receptor. actives 0.43% (n = 330,000). O43613. CHO/OX1R cells, Fluo-8 calcium fluorescence, orexin A. inhibition, % at 5 µM;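 active = inhibition above its plate's threshold, mean inhibition of all tested compounds on the plate plus 3 SD, cut at about 37% in these data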;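 also: 0% = orexin A challenge wells and 100% = SB-334867-A antagonist wells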
Target sequence (O43613 whole entry, looked up): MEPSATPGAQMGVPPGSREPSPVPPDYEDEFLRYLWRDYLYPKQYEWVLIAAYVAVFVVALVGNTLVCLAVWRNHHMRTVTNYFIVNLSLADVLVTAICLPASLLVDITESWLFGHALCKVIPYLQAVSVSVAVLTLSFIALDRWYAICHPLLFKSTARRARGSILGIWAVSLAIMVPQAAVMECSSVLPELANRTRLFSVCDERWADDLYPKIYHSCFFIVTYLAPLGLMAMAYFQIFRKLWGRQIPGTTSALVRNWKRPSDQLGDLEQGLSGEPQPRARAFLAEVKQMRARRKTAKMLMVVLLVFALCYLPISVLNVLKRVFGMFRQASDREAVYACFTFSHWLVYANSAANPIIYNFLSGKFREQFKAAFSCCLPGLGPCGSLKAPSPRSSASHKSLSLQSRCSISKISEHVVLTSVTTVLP
GPR7 antagonist: antagonists of human GPR7 (neuropeptides B/W receptor 1); GPR7-expressing cells, fluorescence antagonist assay; actives 1.1% (n = 290,000); AID 1861; inhibition, % at 4.4 µM; in the data active = inhibition above about 16%, passing the limit was not always enough;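 also: cells stimulated with the agonist NPW; 0% = agonist with vehicle and 100% = vehicle without agonist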
CHO parental Ca: signal in parental CHO cells, OX1R antagonist counter-screen; parental CHO-K1, ATP-induced calcium, Fluo-8 fluorescence; actives 0.63% (n = 330,000); AID 463079; inhibition, % at 5.6 µM;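 active = inhibition above that plate's mean sample inhibition plus 3 SD, cut at about 26% in these data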;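 also: 0% = ATP-challenged DMSO wells and 100% = DMSO wells without ATP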
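Material: Parental CHO cells | Reagent: ATP | Compound dosing: Single nominal dose of 5.6 µM per compound | Detection: Intracellular calcium via Fluo-8 no-wash fluorescent dye | Read-out: % inhibition of ATP-induced calcium mobilization | Benchmarks: Low control ATP plus DMSO, high control DMSO only | Replicates: Singlicate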
OX1R antag-2: OX1R (human) antagonism. O43613. OX1R-expressing cells, FRET antagonist read-out. inhibition, % at 6.6 µM. actives 1.8% (n = 330,000). AID 485270; in the data active = inhibition mostly above about 38%, no sharp cut-off; inactive = mostly below about 40%;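 also: 0% = agonist challenge alone and 100% = reference antagonist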
GalR3 antagonist: blocks the human galanin receptor 3; O60755; HEK293 GalR3-CNG cAMP membrane potential fluorescence; galR3 body fused to GalR1 C-terminus; inhibition, % at 3 µM; actives 0.44% (n = 360,000); AID 651719;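 active = inhibition above the screen-wide average plus 3 SD, cut at about 13% in these data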;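 also: forskolin and galanin both at EC90 stimulate the cells; cAMP rise reported by CNG channel membrane potential dye signal; 0% = forskolin plus galanin with DMSO and 100% = forskolin alone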
Active calls of the source: *; . = no result given.

SMILES	OX1R antag-1	GPR7 antagonist	CHO parental Ca	OX1R antag-2	GalR3 antagonist
Cc1sc(NC(=O)c2ccco2)c(C(c2cccnc2)N2CCC(C)CC2)c1C (stereo not given)	4	20*	-26	1	-4
CCSCCOC(=O)C1=C(C)NC(=O)NC1c1cc(OC)ccc1OC (stereo not given)	-22	-15	-4	13	3
O=C(Oc1ccc(C(=S)N2CCOCC2)cc1)c1ccccc1[N+](=O)[O-]	21	20	1	56*	-5
O=C1NC2(c3ccccc3)NC(=O)NC2(c2ccccc2)N1 (stereo not given)	.	.	.	.	5
Cc1c(CCOC(=O)c2ccccc2)sc[n+]1Cc1ccccc1	-3	-7	-2	-2	-3
OCC[C@@H]1C[C@@H](O)[C@H](O)[C@]2(Cc3ccccc3CCO2)O1	3	8	4	11	-2
O=C(NC1CCOc2ccccc21)c1ccccn1 (stereo not given)	-8	-8	-5	14	-4
N#CC1=C(N)NC(SCC(=O)c2ccc(Cl)cc2)=C(C#N)C12CCCC2	53*	3	26	21	-13
O=[N+]([O-])c1c(NCCCO)cc(SCc2ccco2)c2nonc12	1	-2	-4	61*	11
CCCCOc1ccc(C(=O)Oc2ccc(C)nc2)cc1	-3	7	-13	12	-5
COC(=O)c1ccc(NC(=O)Nc2ccc(F)c(Cl)c2)cc1	19	16	41*	59*	-8
Cc1ccc(/C=N/NC(=O)c2ccc(-c3ccccc3)cc2)o1	-6	-19	-8	14	-8
Cc1cc(NC(=O)CSc2nnc(Cc3cccn3C)n2CCc2ccccc2)no1	-23	11	-21	6	1
CC(=O)N1c2ccc(S(=O)(=O)N3CCC(C(=O)Nc4cccc(C(F)(F)F)c4)CC3)cc2CC1C (stereo not given)	23	21	55*	11	-9
Cc1cc(N2CCN(C(=O)c3cccs3)CC2)c(F)cc1[N+](=O)[O-]	9	-3	52*	47	-8
O=C(COC(=O)/C=C/c1cccc(C(F)(F)F)c1)NCc1cccs1	8	.	36*	3	-6
CC1CCN(CCCNC(=O)CN2C(=O)CSc3ccc(S(=O)(=O)N4CCOCC4)cc32)CC1	7	-7	1	9	-6
N#C/C(=C\c1coc2ccc(O)cc2c1=O)C(=O)Nc1nc2ccccc2s1	81*	-4	64*	65*	-6
O=[N+]([O-])c1cc(-c2ccc(/C=N\n3cnnc3)o2)cc([N+](=O)[O-])c1	-14	-11	-9	69*	-7
C[C@@H]1ON(C)[C@H]2C[C@H]3c4[nH]c5c(-c6ccc(Cl)cc6)cccc5c4CCN3C(=O)[C@@H]12	.	.	.	.	-6
CSc1nnc2c(n1)OC(c1ccccn1)N(C(C)=O)c1ccccc1-2 (stereo not given)	-10	-11	-3	19	-3
O=C(NC1CCCCC1)c1ccc([N+](=O)[O-])o1	-20	7	7	39*	.
O=C(N/N=C/c1cc([N+](=O)[O-])ccc1Cl)c1ccc2nc[nH]c2c1	-3	1	4	62*	-3
O=C(CSc1nnc(CNC(=O)c2ccccc2)o1)NCc1ccc2c(c1)OCO2	-9	-11	-7	14	0
COc1ccc(C(=O)CSC2=NS(=O)(=O)c3cc(Cl)ccc3N2)cc1	-11	.	-7	62*	1
SMILES	OX1R antag-1	GPR7 antagonist	CHO parental Ca	OX1R antag-2	GalR3 antagonist
CCOc1ccc(S(=O)(=O)N2CCN(C(=O)CCC(=O)N3CCOCC3)CC2)cc1	-5	.	-19	15	-2
COc1cc(O)c(CC=C(C)C)c(O)c1C(=O)CCc1ccc(O)cc1	36	.	39*	9	-8
CN(CC(=O)Nc1ccc2c(c1)CCC2)CC(=O)Nc1ccccc1Br	-6	-4	-15	40*	-2
CCCCCCCCCCCCCCCC[n+]1ccccc1	.	.	.	.	-1
O=C(OC(c1ccccc1)c1nccc2ccccc12)c1cc([N+](=O)[O-])cc([N+](=O)[O-])c1 (stereo not given)	-45	-2	-30	62*	-6
Cc1cc(Cn2nnnc2-c2ccncc2)cc(C)c1O	9	15	-7	4	-10
Cc1cccn2c(=O)c3cc(C#N)c(=N)n(CCN4CCOCC4)c3nc12	.	-12	.	.	.
COc1cc(/C=C(\C#N)c2nc3ccc(C)cc3[nH]2)c([N+](=O)[O-])cc1OC	-31	-2	-6	49	3

High-throughput results (PubChem)
